Measured values: the array DNA melting data of Ke et al. (doi:10.1101/2024.01.08.574731)

Experiments:
[1] = folding enthalpy; higher = less favourable; fluorescence melt of hairpins on a sequencing array, two-state fit; conditions: sodium 0.088 M
Procedure, shortened: (§1)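 Library hairpins on a sequenced MiSeq flow cell carried annealed Cy3 and quencher oligos, and their Cy3 fluorescence was imaged in 50 mM Na-HEPES pH 8.0 with 25 mM NaCl, in 2.5 °C steps up to 60 °C. Signals were normalised to Cy3 before quenching and to control constructs. Melting temperature and folding enthalpy were obtained from bootstrapped two-state fits, combined by inverse-variance weighting across four replicates, and the fitted temperatures were then raised by 9.35 °C to match UV melts.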

[2] = melting temperature; fluorescence melt of hairpins on a sequencing array, two-state fit, raised by 9.35 °C to match UV melts; conditions: sodium 0.088 M
Procedure, shortened: as §1

**Q.** Which folding enthalpy [1] does the source give for GCCGAGCGAAAGCACAGC ((.(.((....)).).)) here?
**A.** -15.1 kcal/mol

**Q.** What about the Tm [2] of the same sequence?
**A.** 40.1 °C

**Q.** With GGTCCGGGAAACCGAACC (((.(((....))).))) as the sequence, how does the folding enthalpy [1] read?
**A.** -29.1 kcal/mol

**Q.** What about the Tm [2] of the same sequence?
**A.** 46.8 °C

**Q.** What does the source list for GATCAGCAGACTGATC ((((((....))))))?
**A.** folding enthalpy [1]: -42.5 kcal/mol; Tm [2]: 50.3 °C

**Q.** For GATCGTGTTAACGATC ((((((....)))))), which folding enthalpy [1] is on record?
**A.** -36 kcal/mol

**Q.** And the Tm [2]?
**A.** 66.9 °C

**Q.** For GCCGACGAAAGTCAGGGC ((((((....)))..))), which folding enthalpy [1] is on record?
**A.** -36.8 kcal/mol

**Q.** And the Tm [2]?
**A.** 55.1 °C

**Q.** With GAAAACCGAAAGGTTTC (((.(((....)))))) as the sequence, how does the folding enthalpy [1] read?
**A.** -15.9 kcal/mol

**Q.** And the Tm [2]?
**A.** 44.2 °C

**Q.** With GATCTGTACGCAGATC ((((((....)))))) as the sequence, how does the folding enthalpy [1] read?
**A.** -44.9 kcal/mol

**Q.** What about the Tm [2] of the same sequence?
**A.** 54.4 °C

**Q.** Which results are given for GATCACCAGTGTGATC ((((((....))))))?
**A.** folding enthalpy [1]: -47.5 kcal/mol; Tm [2]: 53.3 °C

**Q.** For GATCGACGAAAGTCCATC (((.(((....))).))), which folding enthalpy [1] is on record?
**A.** -15.5 kcal/mol

**Q.** What about the Tm [2] of the same sequence?
**A.** 30 °C

**Q.** Which results are given for GGTTCAGGAAACTGAACC (((((((....)))))))?
**A.** folding enthalpy [1]: -41.4 kcal/mol; Tm [2]: 63.8 °C

**Q.** Which results are given for GAGATGCGAAAGCAACTC (((.(((....))).)))?
**A.** folding enthalpy [1]: -23 kcal/mol; Tm [2]: 53.9 °C

**Q.** Which results are given for GATCAAATTTTTGATC ((((((....))))))?
**A.** folding enthalpy [1]: -39 kcal/mol; Tm [2]: 47.7 °C

**Q.** With GCACTAGGAAACTAGCGC ((.((((....)))).)) as the sequence, how does the folding enthalpy [1] read?
**A.** -33.4 kcal/mol

**Q.** And the Tm [2]?
**A.** 45.5 °C

**Q.** Which folding enthalpy [1] does the source give for GATCATCTCTATGATC ((((((....)))))) here?
**A.** -38.9 kcal/mol

**Q.** And the Tm [2]?
**A.** 47.1 °C

**Q.** For GCGTACGGAAACGCACAC (.((.((....)).)).), which folding enthalpy [1] is on record?
**A.** -12.6 kcal/mol

**Q.** And the Tm [2]?
**A.** 38.1 °C

**Q.** Which folding enthalpy [1] does the source give for GCACTACGAAAGTAATGC (((.(((....))).))) here?
**A.** -29.3 kcal/mol

**Q.** What about the Tm [2] of the same sequence?
**A.** 43.7 °C

**Q.** Which results are given for GAATTAGGAAACTAATTC (((((((....)))))))?
**A.** folding enthalpy [1]: -38.8 kcal/mol; Tm [2]: 46.9 °C

**Q.** For GCTACCCGAAAGGGCAGC (((.(((....))).))), which folding enthalpy [1] is on record?
**A.** -32.9 kcal/mol

**Q.** And the Tm [2]?
**A.** 57.8 °C

**Q.** Which results are given for GCCGCAGGAAACCGCGAC (.(((.(....).))).)?
**A.** folding enthalpy [1]: -15.6 kcal/mol; Tm [2]: 35.9 °C

**Q.** For GCCATTACGAAAGTAGGC (((..(((....)))))), which folding enthalpy [1] is on record?
**A.** -25.6 kcal/mol

**Q.** And the Tm [2]?
**A.** 42.2 °C

**Q.** With GATCAATGTATTGATC ((((((....)))))) as the sequence, how does the folding enthalpy [1] read?
**A.** -41.1 kcal/mol

**Q.** And the Tm [2]?
**A.** 51 °C

**Q.** Which results are given for GCGCAGCGAAAGCTCTGC ((..(((....)))..))?
**A.** folding enthalpy [1]: -7.6 kcal/mol; Tm [2]: 38.5 °C

**Q.** Which results are given for GGTCAATCGAAAGATACC (((..(((....))))))?
**A.** folding enthalpy [1]: -13.3 kcal/mol; Tm [2]: 26.9 °C

**Q.** What does the source list for GATCCTTACTAGGATC ((((((....))))))?
**A.** folding enthalpy [1]: -36.5 kcal/mol; Tm [2]: 52.4 °C

**Q.** Which folding enthalpy [1] does the source give for CTGGTGAAAACCAG (((((....))))) here?
**A.** -20.3 kcal/mol

**Q.** What about the Tm [2] of the same sequence?
**A.** 52.8 °C

**Q.** Which folding enthalpy [1] does the source give for GCTCGTCGAAAGACAAGC (((.(((....))).))) here?
**A.** -24.7 kcal/mol

**Q.** What about the Tm [2] of the same sequence?
**A.** 49.5 °C

**Q.** Which folding enthalpy [1] does the source give for GGTTAGCGAAAGCTCACC (((.(((....))).))) here?
**A.** -26.6 kcal/mol

**Q.** What about the Tm [2] of the same sequence?
**A.** 49.1 °C

**Q.** Which folding enthalpy [1] does the source give for GGGTTTGGAAACGAACTC (.(((.(....).))).) here?
**A.** -24 kcal/mol

**Q.** What about the Tm [2] of the same sequence?
**A.** 32.4 °C

**Q.** Which folding enthalpy [1] does the source give for GCATTGCGAAAGCGATGC ((((.((....)).)))) here?
**A.** -38 kcal/mol

**Q.** What about the Tm [2] of the same sequence?
**A.** 67.5 °C

**Q.** Which folding enthalpy [1] does the source give for GATCCCCCTGGGGATC ((((((....)))))) here?
**A.** -36.1 kcal/mol

**Q.** And the Tm [2]?
**A.** 67.5 °C

**Q.** Which folding enthalpy [1] does the source give for GATCTCATCCGAGATC ((((((....)))))) here?
**A.** -39.2 kcal/mol

**Q.** What about the Tm [2] of the same sequence?
**A.** 53.2 °C

**Q.** For GCCATGCGAAAGCGAGGC (((..((....))..))), which folding enthalpy [1] is on record?
**A.** -21.6 kcal/mol

**Q.** And the Tm [2]?
**A.** 60 °C

**Q.** Which results are given for GCTCCGCGAAAGCGAGGC ((..(((....)))..))?
**A.** folding enthalpy [1]: -14.4 kcal/mol; Tm [2]: 55.6 °C

**Q.** Which results are given for GTTGCAGAAATGCAAC ((((((....))))))?
**A.** folding enthalpy [1]: -35.3 kcal/mol; Tm [2]: 57.5 °C

**Q.** Which folding enthalpy [1] does the source give for GTGTTCGAAAGAACTCAC ((((((....)))..))) here?
**A.** -13.7 kcal/mol

**Q.** And the Tm [2]?
**A.** 38.1 °C

**Q.** For GATCTCCTAGGAGATC ((((((....)))))), which folding enthalpy [1] is on record?
**A.** -36 kcal/mol

**Q.** What about the Tm [2] of the same sequence?
**A.** 57.8 °C

**Q.** With GATCCGCCTACGGATC ((((((....)))))) as the sequence, how does the folding enthalpy [1] read?
**A.** -37.9 kcal/mol

**Q.** And the Tm [2]?
**A.** 59.6 °C

**Q.** For GCAGAGCGAAAGCCCGGC ((.(.((....)).).)), which folding enthalpy [1] is on record?
**A.** -17.9 kcal/mol

**Q.** And the Tm [2]?
**A.** 44.8 °C

**Q.** Which results are given for GCCTTTGAAAAAAGGC ((((((....))))))?
**A.** folding enthalpy [1]: -32.6 kcal/mol; Tm [2]: 59.2 °C

**Q.** Which results are given for GCAAAGTCGAAAGACTGC (((..(((....))))))?
**A.** folding enthalpy [1]: -19.5 kcal/mol; Tm [2]: 47.8 °C

**Q.** With GTAAGCCGAAAGGCCTAC (((.(((....))).))) as the sequence, how does the folding enthalpy [1] read?
**A.** -13.7 kcal/mol

**Q.** And the Tm [2]?
**A.** 39.4 °C

**Q.** For GTAGGGGGAAACCTCTAC ((((.((....)).)))), which folding enthalpy [1] is on record?
**A.** -33 kcal/mol

**Q.** And the Tm [2]?
**A.** 44.6 °C

**Q.** With CGCGGACCTCTCCGCG ((((((....)))))) as the sequence, how does the folding enthalpy [1] read?
**A.** -31.9 kcal/mol

**Q.** What about the Tm [2] of the same sequence?
**A.** 68.7 °C

**Q.** Which folding enthalpy [1] does the source give for GAAGCACGAAAGTGGTTC (((.(((....))).))) here?
**A.** -31.6 kcal/mol

**Q.** And the Tm [2]?
**A.** 61.3 °C

**Q.** With GCACCGCGAAAGCGCCGC ((..(((....)))..)) as the sequence, how does the folding enthalpy [1] read?
**A.** -8.78 kcal/mol

**Q.** And the Tm [2]?
**A.** 36.1 °C

**Q.** With GGCCAGGGAAACCCGGCC ((((.((....)).)))) as the sequence, how does the folding enthalpy [1] read?
**A.** -40.9 kcal/mol

**Q.** What about the Tm [2] of the same sequence?
**A.** 62.1 °C
